An excerpt weighted towards active compounds, which were near 1.6% of everything screened.
UBC13 inh – human UBC13 polyubiquitination inhibition; inhibition, % at 20 µM; UBC13 polyubiquitin chain formation, TR-FRET; P61088; hit rate 0.47% among 330,000; in the data active = inhibition above about 45%, passing the limit was not always enough
Target sequence (P61088 whole entry, looked up): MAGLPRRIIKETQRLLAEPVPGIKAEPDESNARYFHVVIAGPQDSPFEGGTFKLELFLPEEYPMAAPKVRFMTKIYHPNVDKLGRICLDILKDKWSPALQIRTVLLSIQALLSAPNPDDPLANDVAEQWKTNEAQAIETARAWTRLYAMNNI
Apaf1 inhib – inhibitors of human Apaf-1 apoptosome; O14727; hit rate 0.71% among 330,000; AID 489030; reconstituted apoptosome caspase-3 activity, DEVD-Rh110 fluorescence; inhibition, % at 20 µM; active = inhibition of at least 40% at 20 µM;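 also: plate controls were DMSO wells for no effect and DEVD-CHO caspase inhibitor wells for full effect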
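Material: cell-free apoptosome with Apaf-1, procaspase-3 and caspase-9; Buffer or medium: Hepes pH 7.5 with detergent and BSA; Reagent: cytochrome c trigger plus (Z-DEVD)2-Rh110 caspase-3 substrate; Times: compound with Apaf-1, dATP, procaspase-3 30 min, then 50 min reaction, room temperature; Technique: Rh110 fluorescence intensity.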
FID counter – fluorescent intercalator displacement, NS3 helicase counter-screen | hit rate 0.17% among 290,000 | AID 1845 | inhibition, % at 7.9 µM | DNA fluorescent intercalator displacement, fluorescence; in the data active = inhibition above about 37%;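 also: 0% = vehicle and 100% = reference compound; higher means more ethidium bromide displaced from hairpin DNA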
RAD52 anneal inh – blocks human RAD52 DNA annealing | recombinant RAD52 DNA annealing, FRET fluorescence | P43351 | inhibition, % at 18.7 µM | hit rate 0.46% among 360,000;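 active = every replicate showing at least 50% inhibition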
RAD54 branch – RAD54 (human) branch migration inhibition; hit rate 0.14% among 360,000; AID 602329; inhibition, % at 10.4 µM; RAD54 Holliday junction branch migration, FAM/BHQ fluorescence;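 active = mean normalized replicate activity at least 40 and at least half of replicates scoring 40 or more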;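 also: 0% = median of neutral control wells and 100% = median of positive control wells; inhibitors cause a drop in the FAM fluorescence signal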
Neddyl block – blocks human cullin neddylation; TR-FRET cullin neddylation, biochemical; calls only at 25 µM; hit rate 0.58% among 360,000; AID 651699; in the data active = inhibition above about 36%
Casp3 UBC13 ctr – counter-screen for UBC13 inhibitors: human caspase-3 inhibition | shares compounds with UBC13 inh | Recombinant caspase-3, Caspase-Glo 3/7 luminescence, 60 min | hit rate 4% among 1,400 | AID 488856 | inhibition, % at 20 µM;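 active = mean inhibition across replicates above about 26%, limit read from the data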;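 also: plate controls were DMSO with caspase-3 for no effect and DMSO wells lacking enzyme for full effect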
Target sequence (P42574 whole entry, looked up): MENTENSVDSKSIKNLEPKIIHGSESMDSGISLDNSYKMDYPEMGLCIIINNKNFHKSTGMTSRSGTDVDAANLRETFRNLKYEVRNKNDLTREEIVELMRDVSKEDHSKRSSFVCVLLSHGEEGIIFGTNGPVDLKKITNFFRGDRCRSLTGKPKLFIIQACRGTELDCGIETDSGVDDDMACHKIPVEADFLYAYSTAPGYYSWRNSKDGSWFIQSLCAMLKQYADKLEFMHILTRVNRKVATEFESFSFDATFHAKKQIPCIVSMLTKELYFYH
UBC13 conf – human UBC13 polyubiquitin inhibition, confirmed; shares compounds with UBC13 inh; UBC13 polyubiquitination, TR-FRET, biochemical; inhibition, % at 10 µM; hit rate 68% among 1,400; AID 488859; in the data active = inhibition above about 45%
* marks the source's active call; other numbers are inactive results; i = inactive; . = no result shown; + = active, no number.

SMILES	UBC13 inh	Apaf1 inhib	FID counter	RAD52 anneal inh	RAD54 branch	Neddyl block	Casp3 UBC13 ctr	UBC13 conf
CC(=O)Nc1ccc(NC(=O)COc2ccc(-c3ccc(C#N)cc3)cc2)cc1	22.4	2.3	.	-7.2	5.5	i	.	.
C[C@H](CO)N1C[C@H](C)[C@@H](CN(C)Cc2ccccc2)OCCCC[C@H](C)Oc2ccc(NC(=O)C3CCCCC3)cc2C1=O	.	.	.	-4.7	9.1	.	.	.
Cc1ccc(S(=O)(=O)Nc2ccc3c(c2)CC(=O)N([C@H](C)CO)C[C@H](C)[C@@H](CN(C)Cc2ccc4c(c2)OCO4)O3)cc1	.	.	.	45.1	-7.7	.	.	.
Cc1noc(C)c1NC(=O)N(C)C[C@H]1Oc2ccc(NC(=O)Nc3cccc4ccccc34)cc2CC(=O)N([C@H](C)CO)C[C@H]1C	.	.	.	-3.0	6.7	.	.	.
CCOc1ccc(Cl)cc1/C=N/NC(N)=O	49.7*	6.8	-2.7	-6.5	.	i	-2.5	53.4*
C/C(=N\NC(=O)CSCc1ccc([N+](=O)[O-])cc1)c1ccccc1	91.2*	4.7	0.1	-28.4	.	i	3.2	109.4*
Cc1cc(C(=O)OCC(=O)N2CCC(c3ccccc3)=N2)ccc1[N+](=O)[O-]	-4.8	4.2	.	-1.1	-2.2	i	.	.
O=c1c2ccccc2nc2c3ccccc3c(NCCN3CCOCC3)nn12	-1.1	10.4	22.5	.	.	.	.	.
O=C(NC1CCN(Cc2ccccc2)CC1)c1ccc(Cn2c(=S)[nH]c3ccc(N4CCOCC4)cc3c2=O)cc1	18.7	17.5	19.0	-18.5	3.5	i	.	.
Cc1ccccc1CNC(=O)CCCC(=O)n1nc(C)c2ccccc21	45.7*	11.7	-31.2	-7.9	-9.5	i	1.4	62.9*
COc1ccc(C)cc1NC(=O)c1cc(S(=O)(=O)N2CCCCC2)ccc1N1CCOCC1	65.4*	7.9	.	-2.8	4.8	i	-3.0	50.6*
COc1cccc(N2CCN(CC(=O)Nc3ccccc3C(=O)NCc3ccccc3)CC2)c1	10.7	17.5	.	-24.2	1.2	i	.	.
C[C@H]1CN([C@@H](C)CO)C(=O)c2cccc(NS(=O)(=O)c3cccs3)c2O[C@H]1CN(C)S(=O)(=O)c1cccs1	.	.	.	-42.4	-28.1	.	.	.
Cc1ccc2c(c1)c1c(n2CC(O)CNC2CCCCC2)CCCC1 (stereo not given)	60.6*	34.1	28.6	24.5	7.2	i	2.3	30.5
COc1ccc(-c2sc3ccccc3c2-c2ccc(OCCN(C)C)cc2)cc1	86.6*	76.5*	.	-53.8	6.3	i	-9.5	80.8*
C[C@H](CO)N1C[C@H](C)[C@@H](CN(C)Cc2cncnc2)Oc2ncc(-c3cccc(C#N)c3)cc2C1=O	.	.	.	0.7	-3.9	.	.	.
Cc1sc2nc(C(C)Nc3ccccc3N3CCOCC3)[nH]c(=O)c2c1C (stereo not given)	73.5*	2.2	-17.6	.	1.2	.	-0.7	86.8*
CCCCOc1ccc(C(=O)NNC(=O)c2cnccn2)cc1OC	64.3*	-5.0	.	-1.6	8.6	i	-2.7	23.7
CCOc1ccc(N(C(=O)c2snc(C(N)=O)c2N)C(C(=O)NCC2CCCO2)c2ccc(C)o2)cc1 (stereo not given)	74.2*	3.9	-32.7	-17.0	-7.9	i	-0.2	81.7*
COc1ccc(-c2cc3ccccc3n2CC(O)CNC(CO)(CO)CO)cc1 (stereo not given)	4.0	5.4	11.1	.	-6.8	+	.	.
COc1ccc(CN(C)C[C@H]2OCCCC[C@@H](C)Oc3ccc(NS(=O)(=O)c4ccc(F)cc4)cc3C(=O)N([C@H](C)CO)C[C@H]2C)cc1	.	.	.	49.2	-2.6	.	.	.
C/C(=N/NC(=O)c1ccc(C(C)(C)C)cc1)c1ccccn1	50.7*	9.3	.	-26.5	-3.2	i	61.2*	100.8*
CC(=O)N1CCn2c3c(c4cc(C)ccc42)CCCC31 (stereo not given)	-0.9	-4.8	-25.0	-14.8	-7.5	i	.	.
C[C@@H]1CN([C@H](C)CO)S(=O)(=O)c2ccc(C#CC3(O)CCCC3)cc2O[C@@H]1CN(C)C(=O)c1ccccc1	.	.	.	-1.7	0.0	.	.	.
